Compounds with a hit are over-represented: about 1.8% of the library has one in this group of screens.
Apaf1 inhib = human Apaf-1 inhibition | O14727 | reconstituted apoptosome caspase-3 activity, DEVD-Rh110 fluorescence | inhibition, % at 20 µM | 330,000 tested, 0.71% active | AID 489030; active = inhibition of at least 40% at 20 µM;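 note: plate controls were DMSO wells for no effect and DEVD-CHO caspase inhibitor wells for full effect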
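System – cell-free apoptosome with Apaf-1, procaspase-3 and caspase-9 · Buffer or medium – pH 7.5 Hepes buffer with CHAPS, BSA, DTT · Also added – cytochrome c with DEVD-Rh110 · Times – 30 min compound preincubation, 50 min activation, room temperature · Technique – Rh110 fluorescence intensity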
CTSL1 counter = blocks F. hepatica cathepsin L1 in PFM18AAP counter-screen. 300,000 tested, 0.49% active. inhibition, % at 5.96 µM. recombinant F. hepatica cathepsin L1, Z-Leu-Arg-MCA fluorescence;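 active = inhibition above the mean of all tested compounds plus 3 SD, set per screening campaign, cut at about 17% in these data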;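 note: 0% = plate median of test compound wells and 100% = 1 µM Z-Phe-Ala-diazomethylketone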
PAD4 inh = inhibitors of human PAD4. recombinant PAD4, RCA probe fluorescence polarization. AID 485272. Q9UM07. inhibition, % at 6.36 µM. 330,000 tested, 0.41% active;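 active = percent inhibition above a cutoff equal to the mean of all tested compounds plus 3 SD, cut at about 15% in these data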;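 note: 0% = PAD4 with RCA probe and DMSO and 100% = probe without PAD4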
Target sequence (Q9UM07 whole entry, looked up): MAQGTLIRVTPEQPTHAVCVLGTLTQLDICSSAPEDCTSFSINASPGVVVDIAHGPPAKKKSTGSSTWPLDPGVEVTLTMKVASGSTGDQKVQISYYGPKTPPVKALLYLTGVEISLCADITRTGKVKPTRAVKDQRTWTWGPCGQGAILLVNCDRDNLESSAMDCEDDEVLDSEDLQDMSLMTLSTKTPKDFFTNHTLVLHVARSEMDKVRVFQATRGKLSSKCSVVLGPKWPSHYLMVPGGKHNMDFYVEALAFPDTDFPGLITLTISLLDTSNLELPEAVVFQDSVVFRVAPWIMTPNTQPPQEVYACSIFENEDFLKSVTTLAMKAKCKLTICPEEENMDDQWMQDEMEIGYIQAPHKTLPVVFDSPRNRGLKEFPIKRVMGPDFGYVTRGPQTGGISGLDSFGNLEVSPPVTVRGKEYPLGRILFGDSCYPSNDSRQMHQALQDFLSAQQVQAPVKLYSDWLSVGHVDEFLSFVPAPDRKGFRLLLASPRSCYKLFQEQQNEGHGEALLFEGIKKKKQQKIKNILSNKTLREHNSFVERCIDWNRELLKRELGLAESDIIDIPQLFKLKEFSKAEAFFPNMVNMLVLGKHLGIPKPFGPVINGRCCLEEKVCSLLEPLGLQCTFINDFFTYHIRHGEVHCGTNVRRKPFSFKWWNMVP
GSTO1 inh = blocks human GSTO1 in RBBP9 counter-screen; P78417; recombinant GSTO1, activity-based probe fluorescence polarization; inhibition, % at 5.96 µM; 300,000 tested, 1.1% active; AID 1974;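 active = inhibition above the campaign mean inhibition plus 3 SD, cut at about 35% in these data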;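 note: 0% = GSTO1-1 with DMSO and 100% = wells lacking GSTO1-1 enzyme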
TDP2 absorb = blocks human TDP2 phosphodiesterase activity; recombinant TDP2, T5PNP hydrolysis, p-nitrophenol absorbance 415 nm; 370,000 tested, 0.34% active; inhibition, % at 12.8 µM; AID 720702; O95551;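 active = inhibition above the mean of all tested compounds plus 3 SD, set per campaign, cut at about 25% in these data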;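 note: 0% = DMSO with enzyme and 100% = buffer with substrate but no TDP2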
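Incubation: 2 h at 37 °C; Test system: recombinant human TDP2; Quantity: enzyme 120 nM; Read-out basis: percent inhibition; Medium: 50 mM Tris-HCl pH 7.5 with Mg2+, KCl, DTT, BSA; Repeats: single replicate; Compound: 12.8 µM single point, 1% DMSO; Signal: epi absorbance; Reagent: 5 mM T5PNP chromogenic substrate; Benchmarks: no-enzyme high, DMSO-plus-enzyme low.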
* = called active by the depositor; . = no result shown.

SMILES | Apaf1 inhib | CTSL1 counter | PAD4 inh | GSTO1 inh | TDP2 absorb
CCOC(=O)c1c(N)n(CCCOC(=O)c2ccco2)c2nc3ccccc3nc12 | 43* | 11 | -3 | 33 | 6
O=S(=O)(c1ccc(Cl)cc1)N1Cc2ccc(Br)cc2-n2nncc2C1 | . | . | . | . | 6
CC(=O)C1=C(C)OC2=C(C(=O)CCC2)[C@@]12C(=O)N(C)c1ccccc12 | . | . | . | . | 0
CC1(C)C[C@H]2C=C(C=O)[C@]3(C=O)C[C@]3(C)[C@H]2C1 | 24 | 17* | -2 | -21 | 2
CCCNC(=O)c1c(N)n(Cc2ccco2)c2nc3ccccc3nc12 | 40* | 7 | -15 | 17 | .
O=C(NC(C(Cl)Cl)N1CCOCC1)c1ccccc1 (centres undefined) | -15 | 68* | 1 | 5 | -1
CC(C)C[C@H]1N=C(c2ccccc2)c2ccccc2N(CC(=O)NC(C)(C)C)C1=O | . | . | . | . | 7
Nc1c(C(=O)NC2CCCC2)c2nc3ccccc3nc2n1CC1CCCO1 (centres undefined) | 94* | 4 | 19* | 66* | 6
Brc1ccc2c(c1)-n1nncc1CNC2 | . | . | . | . | -13
COP(=O)(OC)C(C)NC(=O)OCc1ccccc1 (centres undefined) | . | . | . | . | 10
O=C1NC(=S)N(c2ccc(F)cc2)C(=O)/C1=C/c1ccco1 | 70* | 2 | -11 | 3 | .
O=C1CN(C(=O)COC(=O)Cc2ccccc2)c2ccccc2N1 | 1 | -29 | -3 | 35* | 7
CC1(CCl)CN1S(=O)(=O)c1ccccc1 (centres undefined) | -9 | 28* | -1 | 21 | -2
CC1=NN=C(c2ccc(N)cc2)c2cc3c(cc2C1)OCO3 | 8 | 39* | -2 | 1 | -1
[Cl][Pt+2][Cl].[NH-]C1CCCCC1[NH-] (centres undefined) | -7 | 40* | 2 | 6 | 5
CC(C)c1ccccc1OCC(=O)N1CCCN(C)CC1 | 12 | 18* | 1 | 4 | -11
CC1CCN(C(CC(=O)c2ccccc2)C(=O)c2ccccc2)CC1 (centres undefined) | . | . | . | . | -12
CC[C@H](C)/C=C(C)/C=C/C1=CC2=C(Cl)C(=O)[C@@](C)(OC(C)=O)C(=O)C2=CO1 | 11 | 0 | 9 | 36* | .
CCCOC(=O)c1ccc(-[n+]2c(-c3ccccc3)cc(-c3ccccc3)cc2-c2ccccc2)cc1 | 47* | -1 | -1 | -2 | -8
CN1C(=O)N(C)C(=O)C2(Cc3cc(NC(=O)c4ccccc4)ccc3N3CCCC32)C1=O (centres undefined) | -3 | 1 | -1 | 2 | 21
COc1ccc(CC2=NCCc3cc(OC)c(OC)cc32)cc1OC | . | . | . | . | 31*
O=C1C(=O)c2cccc3cccc1c23 | 8 | 13 | -7 | 38* | 6
COc1ccc(OC)c(N2C(=O)/C(=C/c3ccco3)C(=O)NC2=S)c1 | 73* | 6 | -4 | -2 | .
COc1ccc(Oc2cc(NC(=O)c3nn(C)cc3[N+](=O)[O-])cc([N+](=O)[O-])c2)cc1 | -12 | 20* | -1 | -22 | -3
COC(=O)C1C=C2c3cccc4[nH]cc(c34)CC2N(C)C1 (centres undefined) | 56* | . | . | . | .
SMILES | Apaf1 inhib | CTSL1 counter | PAD4 inh | GSTO1 inh | TDP2 absorb
c1ccc(-c2nc3ccccc3nc2-c2ccc(CN3CCC(n4nnc5ccccc54)CC3)cc2)cc1 | . | . | . | . | -1
O=C(NCCN1CCC2(CC1)C(=O)NCN2c1ccccc1)c1ccccc1F | . | . | . | . | 5
c1ccc(OCC2CO2)cc1 (centres undefined) | -3 | . | -3 | . | 0
CCCNC(=O)N1[C@H]2CC[C@@H]1C(C(=O)OC)=C(c1ccc(C(C)=O)cc1)C2 | -2 | . | 1 | . | 14
C[C@]12CC[C@H](O)CC1=CCC1C2CC[C@@]2(C)C1C[C@@H]1CC(=O)O[C@@H]12 (some centres undefined) | -3 | . | -1 | . | -8
CCCNC1=C(C)C(=O)C2=C(C1=O)C(COC(N)=O)[C@]1(OC)C3NC3CN21 (some centres undefined) | 57* | 3 | -2 | 18 | -1
COc1ccc(NC(=O)c2cn(CCC#N)nc2-c2cccc([N+](=O)[O-])c2)cc1 | -25 | -1 | -1 | 23 | 0
C=CCN1C(=O)/C(=C/c2ccc3c(c2)CCCN3CCC)C(=O)NC1=S | 0 | 4 | -3 | 8 | -1
Cc1ccc2c(c1)C1CN(C)CCC1N2C(=O)c1cn(-c2ccccc2)nc1-c1ccccc1 (centres undefined) | 11 | -7 | -7 | -1 | -12
CC(ON1CC1(C(F)(F)F)C(F)(F)F)(C(N)=O)C(N)=O (centres undefined) | -7 | -2 | 3 | 3 | 0
CN(C)C(=O)Oc1noc2cc(Cl)ccc12 | -10 | 43* | -2 | 4 | 4
Oc1ccc2c3c1O[C@H]1c4[nH]c5ccccc5c4C[C@@]4(O)[C@@H](C2)N(CC2CC2)CC[C@]314 | -11 | 0 | -4 | 3 | 3
CN1/C(=C\C=C\C2=[N+](C)c3ccc4ccccc4c3C2(C)C)C(C)(C)c2ccccc21 | 90* | 4 | 119* | -124 | .
O=C1CCCN1C(=O)c1cncc(Br)c1 | 1 | 0 | 1 | 3 | 10
Cc1cc(N2CCNC[C@H]2C)ccc1N1CC[C@H](O)C1 | . | . | . | . | -1
C=C(C=O)CC1CC(O)[C@]2(C)OC3CC4OC5C[C@]6(C)O[C@]7(C)CCC8OC9C[C@]%10(C)OC%11C(C)=CC(=O)OC%11CC%10OC9C[C@@H](C)C8OC7CC6O[C@]5(C)C/C=C\C4OC3CC2O1 (some centres undefined) | . | . | . | . | -2
C=CCN(CC#CCO)Cc1ccc(OC)cc1OC | . | . | . | . | 8
C[N+]1(C)[C@@H]2CC[C@H]1CC(OC(=O)[C@@H](CO)c1ccccc1)C2 (some centres undefined) | 70* | 3 | -1 | -6 | 14
COC1C(O)C(C)OC(OC2CCC3(C)C(CCC4C3C(O)CC3(C)C(C5=CC(=O)OC5)CCC43O)C2)C1O (centres undefined) | . | . | . | . | -8
O=C(NCCN1CCC2(CC1)C(=O)NCN2c1ccccc1)c1ccc2ccccc2c1 | . | . | . | . | 4
CN1C[C@H](O)[C@H]2C[C@@H]1c1ccccc1O2 | . | . | . | . | 7

Assay outcomes from PubChem.
